Published values of several laboratories.
Each line is one published result; the experiments were not run side by side.
Cell line: MCF7
Observed: cell growth or viability

COc1cc2c(OC)nc3c4cc5c(cc4cc(OCCN(C)C)c3c2cc1OC)OCO5 — GI50 (MTT; 72 h): > 100 µM
COc1ccc(C(=O)/C=C/c2cccc(Br)c2)cc1S(N)(=O)=O — GI50 (SRB; 48 h): 1.6 µM
COc1cc2c(OC)nc3c4cc5c(cc4cc(OCCN4CCCC4)c3c2cc1OC)OCO5 — GI50 (MTT; 72 h): ≥ 100 µM
COc1ccc(-c2ccc(-c3ccc(C(=N)N)nc3)s2)cc1Cl — GI50 (SRB): 1.75 µM
COc1ccc(C(=O)/C=C/c2ccc3ccccc3c2)cc1S(N)(=O)=O — GI50 (SRB; 48 h): 1.6 µM
COc1cc2c(cc1O)CC[C@@H]1[C@@H]2CC[C@]2(C)[C@@H](O)CC[C@@H]12 — GI50 (SRB; 96 h): 0.6 µM
COc1cc(C(CC(N)=O)NCCc2ccc(O)c(O)c2)ccc1O (centres unmarked) — GI50 (MTT): 26.2 µM
CCN(CC)CCOc1cc2cc3c(cc2c2nc(OC)c4cc(OC)c(OC)cc4c12)OCO3 — GI50 (MTT; 72 h): ≥ 100 µM
COc1cc(C(CC(=O)c2ccc([N+](=O)[O-])cc2)NCCc2ccc(O)c(O)c2)ccc1O (centres unmarked) — GI50 (MTT): 0.16 µM
COc1ccc(C(=O)/C=C/c2cc3c(cc2Br)OCO3)cc1S(N)(=O)=O — GI50 (SRB; 48 h): 3.8 µM
COc1ccc(-c2ccc(-c3ccc(C(=N)N)nc3)s2)cc1 — GI50 (SRB): 1.74 µM
COc1ccc(C(=O)/C=C/c2cccc3ccccc23)cc1S(N)(=O)=O — GI50 (SRB; 48 h): 2.1 µM
COc1cc2c(OC)nc3c4cc5c(cc4cc(O)c3c2cc1OC)OCO5 — GI50 (MTT; 72 h): 13 µM
COc1cc(C(CC(C)=O)NCCc2ccc(O)c(O)c2)ccc1O (centres unmarked) — GI50 (MTT): 22.4 µM
CC(=O)c1c(C)c2cnc(Nc3ccc(N4CCNCC4)cn3)nc2n(C2CCCC2)c1=O — GI50 (resazurin): 0.15 µM
COc1cc(C(CC(=O)c2ccc(C)cc2)NCCc2ccc(O)c(O)c2)ccc1O (centres unmarked) — GI50 (MTT): 5.2 µM
COc1ccc(C(=O)/C=C/c2cccc(Cl)c2)cc1S(N)(=O)=O — GI50 (SRB; 48 h): 2 µM
